An excerpt weighted towards active compounds, which were near 4.6% of everything screened.
ALR H2O2 inh: human ALR oxidase inhibition via reduced H2O2; purified ALR, DTT oxidation, H2O2 HRP-luminol luminescence; inhibition, % (concentration not given with the values); P55789; actives 3.8% (n = 290,000);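 active means mean replicate inhibition above about 79%, with every replicate also reaching it, limit read from the data; inconclusive means only one of the two criteria met; inactive means mean below limit and not every replicate reaching it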
DSG3 Ab inh: blocks pemphigus antibody binding to human desmoglein-3; DSG3-coupled beads, scFv-anti-DSG3-GFP binding, flow cytometry; active compounds read low; binding (percent of control), % at 10 µM; actives 0.48% (n = 310,000); P32926;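 active means binding more than 3 SD below its plate's average and above zero; inconclusive means below that plate limit but binding exactly zero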;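 further: hits lower antibody fragment binding to DSG3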
PolyA inh: inhibitors of polyadenylation in S. cerevisiae; S. cerevisiae SKY197-pL101 polyadenylation reporter, beta-gal luminescence; efflux-impaired pdr1/pdr3 knockout yeast; score 100 = 6 SD above DMSO; activity score, % at 12 µM; actives 0.02% (n = 300,000); AID 1875;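 active means lowest replicate activity score at least 50, where 100 means six control SD above control mean; inconclusive means lowest score under 50 but half or more replicates reach 50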;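 further: yeast exposed to compound for 9 h at 30 °C; higher score means more reporter readthrough which indicates perturbed polyadenylation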
NALP3 yeast inh: blocks the NALP3 inflammasome reconstituted in yeast; Yeast reconstituted NLRP3/ASC/caspase-1, beta-gal luminescence, 24 h; inhibition, % at 10 µM; actives 0.39% (n = 330,000); AID 2825;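 active means inhibition of 50% or more; inactive means inhibition below 50%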;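 further: plate controls were induced DMSO wells for no effect and uninduced yeast grown without galactose for full effect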
Arr AP2 block: inhibitors of human beta-arrestin and AP2 interaction | AID 504490 | actives 0.31% (n = 340,000) | inhibition, % at 10 µM | FITC-arrestin peptide / GST-AP2 beads, flow cytometry; AP2 beta2 appendage carries R879A mutation;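 active means inhibition above a set limit, near 3 SD of compounds lacking own fluorescence, cut at about 54% in these data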;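 further: plate controls were DMSO wells for no effect and 5 µM unlabelled arrestin peptide for full effect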
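System: GST-tagged AP2 beta2-adaptin appendage (R879A) on 4 µm glutathione beads / Reagent: FITC-arrestin peptide, 50 nM / Detection: HyperCyt-sampled flow cytometry, FL1 channel, ex 488/em 535 nm / Timing: 12 min plus 1 h, RT / Buffer or medium: PBS plus Tween 20 (0.05%) and BSA (0.1%)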
NALP1 yeast inh: blocks the NALP1 inflammasome reconstituted in yeast; S. cerevisiae NALP1/ASC/caspase-1 growth, X-gal OD620, 72 h; inhibition, % at 10 µM; actives 0.61% (n = 280,000); in the data active means inhibition mostly above about 24%, no sharp cut-off; inactive means mostly below about 32%
* marks the source's active call; other numbers are inactive results; ? = inconclusive; . = no result given.

SMILES	ALR H2O2 inh	DSG3 Ab inh	PolyA inh	NALP3 yeast inh	Arr AP2 block	NALP1 yeast inh
O=C(CSc1nnc(CNC(=O)c2ccccc2F)o1)Nc1ccc2c(c1)OCCO2	.	84.1	6.8	2.3	-6.5	8.3
CCN(CC)C(=O)CSc1nc(O)c(Cc2ccc(OC)cc2)c(=O)[nH]1	98.0*	112.4	-5.8	13.3	12.2	6.8
CC1CCCN(CCOCCOc2ccc(Br)cc2Cl)C1 (stereo not given)	-3.1	105.0	-40.4	35.3	-5.4	48.0*
CCN(CC)c1ccc(NC(=O)COC(=O)COc2ccccc2[N+](=O)[O-])cc1	99.4*	92.6	3.8	17.3	1.0	27.6
CC(C)=CCC12Oc3cc(O)ccc3C1(O)Oc1cc(O)c([C@H]3C=C(C)CC(c4ccc(O)cc4O)[C@H]3C(=O)c3ccc(O)cc3O)c(O)c1C2=O (stereo not given in full)	60.4	.	-4.3	16.0	.	.
CCOc1ccc(NC(=O)CN(C)C(=O)c2cc(C3CC3)nn2-c2ccccc2)cc1OCC	.	100.8	.	10.6	-4.2	.
COc1cccc(/C=N/NC(=O)c2ccoc2C)c1	1.1	107.5	6.4	15.6	-10.5	35.5*
CCCCc1nnc(NC(=O)CSc2nc(O)c(-c3ccccc3)c(=O)[nH]2)s1	58.6	105.1	5.4	9.5	-10.2	24.2
CCSc1ncc(/C=N/Nc2ccccc2)n1C	98.6*	98.7	-11.1	34.5	3.0	52.0
Cc1nnc(N2C(=O)C(O)=C(C(=O)c3ccco3)C2c2ccc(C(C)(C)C)cc2)s1 (stereo not given)	97.1*	212.0	-3.5	28.3	-1.3	12.6
CCOC(=O)c1c(C)[nH]c(C(=O)COC(=O)c2ccc(N3CCCC3=O)cc2)c1C	.	.	6.4	-2.1	24.9	19.7
CC(C)(O)C#Cc1ccc(C(=O)NC2CCCCC2)s1	96.6*	97.6	-13.6	6.5	6.2	-0.9
COc1ccc(N(C(C)=O)C2C=CS(=O)(=O)C2)c(OC)c1 (stereo not given)	-1.7	99.6	-3.4	13.6	-42.4	38.7*
Cc1ccc(OCC(=O)Sc2ccc(C)cc2)cc1	99.7*	101.3	-1.9	17.3	-0.5	4.7
Cn1ccsc1=NC(=O)c1cc(S(=O)(=O)N2CCOCC2)ccc1F	.	95.9	-9.1	7.7	-0.2	.
Cc1ccc(N2CC(C(=O)N3CCC(C(=O)Nc4nnc(C(C)(C)C)s4)CC3)CC2=O)cc1 (stereo not given)	0.8	101.9	-0.7	18.1	8.3	11.5
CCN(CC)c1ccc(CN(C(=O)c2ccco2)C2CCS(=O)(=O)C2)cc1 (stereo not given)	98.9*	98.4	-12.5	13.4	-0.2	22.9
Cc1cc(Br)ccc1NC(=O)CN(C)C(=O)CSCc1ccccc1	-6.0	106.0	-5.1	14.4	3.8	.
COc1ccc(C(=O)NCC(c2cccnc2)N2CCN(c3ccccc3)CC2)cc1OC (stereo not given)	98.1*	113.2	-4.9	9.5	3.9	10.0
Cc1cc(C)nc(NS(=O)(=O)c2ccc(NC(=O)CSc3nc4ccccc4[nH]3)cc2)n1	5.3	100.8	8.4	26.5	6.5	24.0
O=C(NC12CC3CC(CC(C3)C1)C2)c1cccnc1Cl	.	101.1	-1.8	1.7	2.6	-6.4
O=C(O)c1cccc(C(=O)O)c1	-21.0	104.5	-0.2	7.0	14.6	12.2
CCOC(=O)c1ccc(NC(=O)CC2Sc3ncnn3C2=O)cc1 (stereo not given)	-0.4	83.9	-22.9	34.4	15.7	93.3*
COc1cccc(NC(=S)Nc2ccc(O)cc2)c1	99.1*	92.5	-12.2	7.0	-6.1	-63.9
N#Cc1cnn(-c2ccccc2)c1NC(=O)CN1CCN(c2ccccc2)CC1	96.5*	99.8	12.2	4.7	22.4	-28.1
SMILES	ALR H2O2 inh	DSG3 Ab inh	PolyA inh	NALP3 yeast inh	Arr AP2 block	NALP1 yeast inh
CC(C)(C)OC(=O)C[C@H]1C/C=C\C[C@H](CC(=O)N[C@H](CO)Cc2ccccc2)C(=O)N[C@@H](Cc2ccccc2)COC1=O	0.1	101.8	.	1.9	9.1	.
C[C@@H]1CN([C@H](C)CO)C(=O)CCCn2nncc2CO[C@H]1CN(C)C(=O)Nc1ccc(N2CCN(C)CC2)cc1	.	113.4	.	.	.	.
Nc1ccc(C(=O)Nc2ccccc2C(=O)O)cc1	.	78.3	8.9	0.9	26.0	3.9
COc1ccc(C(=O)Nc2ccc(-c3nnn(CC(=O)NCc4ccco4)n3)cc2)cc1	2.1	97.0	-5.5	29.4	-6.3	.
CCc1ccc(NC(=O)[C@H](C)NC(=O)C2CCN(C(=O)[C@@H](NC(=O)OC(C)(C)C)C(C)C)CC2)cc1	17.5	111.9	1.4	3.1	10.6	32.7
COc1cc2sc(-c3ccccc3OC)c(-c3ccc(OCCN4CCCCC4)cc3)c2cc1OC	-9.1	117.5	.	22.7	5.6	.
CCOc1ccccc1NC(=O)c1ccc(S(=O)(=O)N2CCCCC2)cc1	0.9	108.4	-2.2	24.2	25.5	33.1
Cc1cc(=O)[nH]c(N/N=C/c2ccccc2Cl)n1	-16.2	102.1	4.3	10.3	28.9	1.7
CCC(C)c1ccc(O)c(NC(=S)NC(=O)c2cccnc2)c1 (stereo not given)	98.2*	88.1	-22.2	36.8	4.0	-7.9
COc1ccc(CCNC(=O)c2ccccc2)cc1	10.6	64.8*	4.4	19.8	-11.0	5.2
O=C(O)c1cccc(-c2ccccc2)c1O	.	122.3	.	.	21.4	.
Cn1c(CNC(=O)CCNC(=O)c2ccc(F)c(F)c2)cc(=O)n(C)c1=O	-2.1	103.2	16.5	22.8	34.8	17.3
C[C@H](CO)N1C[C@H](C)[C@@H](CN(C)C(=O)C2CCOCC2)Oc2ncc(Br)cc2C1=O	.	102.0	.	.	.	.
C[C@H](NC(=O)c1ccc(Cl)cc1)C(=O)NNC(=O)c1cccs1	0.1	103.0	.	23.7	-4.2	.
COc1cc(/C=N/n2c(-c3ccccc3)n[nH]c2=S)ccc1O	98.8*	91.3	0.2	-9.7	-2.5	4.0
CN1CCc2nc(SCc3ccc(C(C)(C)C)cc3)c(C#N)cc2C1	?	92.3	2.6	8.4	-8.0	-45.6
CCOc1cc(/C=N/Nc2ccccc2Cl)ccc1OCC(=O)O	99.1*	97.9	.	.	5.7	12.4
O=c1c(O[C@@H]2O[C@H](CO)[C@H](O)[C@H](O)[C@H]2O)c(-c2ccc(O)c(O)c2)oc2cc(O)cc(O)c12	.	.	.	.	.	-11.3
O=C(N/N=C/c1cc(Br)ccc1O)c1ccccc1Cl	0.3	111.5	-0.8	16.8	-1.3	59.1*
CC(C(=O)Nc1ncc([N+](=O)[O-])s1)N1C(=O)c2ccccc2S1(=O)=O (stereo not given)	-0.8	93.4	3.4	7.9	23.9	.

Screens (PubChem)
